# Data: ChEMBL document CHEMBL1158546, “Discovery of novel and potent leukotriene B4 receptor antagonists. Part 1” (J Med Chem, 2010)
# Legend:
# [1] = biological target: Leukotriene B4 receptor 1 (Homo sapiens, UniProt Q15722); assay: Antagonist activity at BLT1 receptor expressed in human HL60 cells assessed as inhibition of LTB4-stimulated calcium flux after 30 mins; type: functional, cell-based, HL-60
# Summary of the method: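 HL-60 cells grown in RPMI-1640 with 20% FBS were plated at 2.0 × 10^5 cells/ml with 1 μM retinoic acid. They were dye-loaded in HBSS/20 mM HEPES/5 mM probenecid (0.05% BSA in the replacement buffer) for 1 h at 37 C. Compound (5 × 10^-11 to 3 × 10^-6 M final) was added for 30 min at room temperature, then 0.5 μM LTB4. Fluorescence was read every 1.5 s for 100 s and peak increase scored as % inhibition versus DMSO control.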
# Neutrophil = assay: Inhibition of LTB4-stimulated human neutrophils migration after 30 mins by using CyQuant GR fluorescent dye; type: functional, cell-based
# Summary of the method: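 Human blood neutrophils (95-97% pure, isolated over Lympholyte-poly) at 5 × 10^6 cells/mL were preincubated with compound (3 × 10^-12 to 1 × 10^-6 M final) for 30 min at 37 C. Migration toward 100 ng/mL LTB4 across a polycarbonate membrane ran 90 min at 37 C. Migrated cells were lysed with CyQuant GR and read at 480/520 nm. IC50 was taken from a sigmoidal fit of % inhibition.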
# [2] = Homo sapiens, Neutrophil, 0.5 h, read-out: IC50
# Leukotriene B4 receptor 1, sequence (Q15722 whole entry): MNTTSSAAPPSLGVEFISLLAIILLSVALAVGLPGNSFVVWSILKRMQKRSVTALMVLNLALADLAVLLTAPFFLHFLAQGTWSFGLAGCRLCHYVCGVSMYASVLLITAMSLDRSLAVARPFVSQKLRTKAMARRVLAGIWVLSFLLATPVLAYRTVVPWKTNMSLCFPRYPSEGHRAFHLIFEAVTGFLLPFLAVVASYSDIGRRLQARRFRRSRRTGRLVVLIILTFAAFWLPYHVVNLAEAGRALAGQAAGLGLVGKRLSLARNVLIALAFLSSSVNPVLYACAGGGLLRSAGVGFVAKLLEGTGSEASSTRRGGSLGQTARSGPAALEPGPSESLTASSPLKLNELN
Structure (SMILES),IC50 ([1]; read-out: IC50) [nM],IC50 (Neutrophil; [2]) [nM],IC50 ([1]; hl-60),IC50 (Neutrophil; neutrophil)
O=C(O)CCCOc1cccc(CCCCCCOc2cc(-c3cncnc3)cc(-c3cncnc3)c2)c1CCC(=O)O,5.35,–,–,–
O=C(O)CCCOc1cccc(CCCCCCOc2cc(-c3cccc(F)c3)cc(-c3ccc4[nH]ccc4c3)c2)c1CCC(=O)O,14,–,–,–
O=C(O)CCCOc1cccc(CCCCCCOc2cc(-c3ccccc3)cc(-c3ccc4c(c3)OCO4)c2)c1CCC(=O)O,0.58,0.7,–,–
CCc1cc(C(C)=O)c(O)cc1OCCCCCC(C)(C)c1nn[nH]n1 [LY-255283],–,–,Not Active,Not Active
COc1ccc(-c2cc(OCCCCCCc3cccc(OCCCC(=O)O)c3CCC(=O)O)cc(-c3ccc4c(c3)OCO4)c2)cc1,3.27,–,–,–
O=C(O)CCCOc1cccc(CCCCCCOc2cc(-c3ccc(F)cc3)cc(-c3ccc4c(c3)OCCO4)c2)c1CCC(=O)O,60.2,–,–,–

# More lines, now with the values ahead:
IC50 ([1]; read-out: IC50) [nM],IC50 (Neutrophil; [2]) [nM],IC50 ([1]; hl-60),IC50 (Neutrophil; neutrophil),Structure (SMILES)
0.36,0.2,–,–,O=C(O)CCCOc1cccc(CCCCCCOc2cc(-c3ccccc3)cc(-c3ccsc3)c2)c1CCC(=O)O
0.22,0.1,–,–,O=C(O)CCCOc1cccc(CCCCCCOc2cc(-c3ccncc3)cc(-c3ccc4c(c3)OCO4)c2)c1CCC(=O)O
0.57,–,–,–,O=C(O)CCCOc1cccc(CCCCCCOc2cc(-c3ccsc3)cc(-c3ccnc(Cl)c3)c2)c1CCC(=O)O
0.39,20,–,–,O=C(O)CCCOc1cccc(CCCCCCOc2cc(-c3cncnc3)cc(-c3ccsc3)c2)c1CCC(=O)O
0.2,–,–,–,O=C(O)CCCOc1cccc(CCCCCCOc2cc(-c3ccncc3)cc(-c3ccsc3)c2)c1CCC(=O)O
